In ChEMBL document CHEMBL2390920, “8-Benzamidochromen-4-one-2-carboxylic acids: potent and selective agonists for the orphan G protein-coupled receptor GPR35” (J Med Chem, 2013):

Legend:
[1] = target: T1, G-protein coupled receptor 55 (Homo sapiens, UniProt Q9Y2T6); experiment: Antagonist activity at human GPR55 expressed in CHO cells assessed as inhibition of lysophosphotidylinositol-induced beta-arrestin recruitment preincubated for 30 mins followed by lysophosphotidylinositol induction by beta-galactosidase reporter gene assay; assay type: functional, cell-based
T1 sequence (Q9Y2T6 whole entry): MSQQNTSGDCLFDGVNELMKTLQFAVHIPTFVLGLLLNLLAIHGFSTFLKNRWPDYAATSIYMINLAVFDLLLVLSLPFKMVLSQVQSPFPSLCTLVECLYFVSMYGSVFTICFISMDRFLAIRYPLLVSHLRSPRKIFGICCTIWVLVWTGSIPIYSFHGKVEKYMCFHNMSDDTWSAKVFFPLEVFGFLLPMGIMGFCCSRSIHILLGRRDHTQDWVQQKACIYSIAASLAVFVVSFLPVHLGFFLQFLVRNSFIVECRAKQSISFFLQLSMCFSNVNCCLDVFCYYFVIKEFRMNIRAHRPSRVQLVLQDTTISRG
How it was run: (§1)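 Human GPR55 PathHunter CHO cells were preincubated 30 min with compound, then stimulated with LPI (final 1 µM). After 90 min, detection reagent was added and luminescence read 60 min later. Screening was at 10 µM; full concentration-inhibition curves were run for selected compounds to give IC50.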

[2] = target: T1, G-protein coupled receptor 55; experiment: Agonist activity at human GPR55 expressed in CHO cells assessed as induction of beta-arrestin recruitment at 10 uM after 90 mins by beta-galactosidase reporter gene assay relative to lysophosphotidylinositol; assay type: functional, cell-based
How it was run: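 Human GPR55 PathHunter CHO cells, 20000 cells/well seeded the day before, received test compound at 10 µM (final DMSO ≤1%) for 90 min. Detection reagent was then added and luminescence read after 60 min. Signal was normalized to that of 1 µM LPI.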

[3] = target: G protein-coupled receptor GPR35 (Rattus norvegicus) (UniProt Q33BM1); experiment: Agonist activity at rat GPR35 expressed in CHO cells assessed as induction of beta-arrestin recruitment at 10 uM after 90 mins by beta-galactosidase reporter gene assay; assay type: cell-based
Sequence of G protein-coupled receptor GPR35 (Rattus norvegicus) (Q33BM1 as listed by the source): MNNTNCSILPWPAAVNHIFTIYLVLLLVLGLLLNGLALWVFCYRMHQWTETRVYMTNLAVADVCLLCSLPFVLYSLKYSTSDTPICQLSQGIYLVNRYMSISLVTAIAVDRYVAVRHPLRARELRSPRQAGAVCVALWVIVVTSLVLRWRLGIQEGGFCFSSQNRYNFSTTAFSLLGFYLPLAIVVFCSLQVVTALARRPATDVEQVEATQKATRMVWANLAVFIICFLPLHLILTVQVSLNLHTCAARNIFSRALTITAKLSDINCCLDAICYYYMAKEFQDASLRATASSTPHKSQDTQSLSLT
How it was run: (§2)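 Rat GPR35 expressed by transfecting a parental CHO β-arrestin-EA line; cells seeded at 20000/well the day before. Compounds (final DMSO ≤1%) were incubated 90 min, followed by detection reagent and a luminescence read after 60 min.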

[4] = target: G-protein coupled receptor 35 (Mus musculus) (UniProt Q9ES90); experiment: Agonist activity at mouse GPR35 expressed in CHO cells assessed as induction of beta-arrestin recruitment at 10 uM after 90 mins by beta-galactosidase reporter gene assay relative to zaprinast; assay type: cell-based
Sequence of G-protein coupled receptor 35 (Mus musculus) (Q9ES90 whole entry): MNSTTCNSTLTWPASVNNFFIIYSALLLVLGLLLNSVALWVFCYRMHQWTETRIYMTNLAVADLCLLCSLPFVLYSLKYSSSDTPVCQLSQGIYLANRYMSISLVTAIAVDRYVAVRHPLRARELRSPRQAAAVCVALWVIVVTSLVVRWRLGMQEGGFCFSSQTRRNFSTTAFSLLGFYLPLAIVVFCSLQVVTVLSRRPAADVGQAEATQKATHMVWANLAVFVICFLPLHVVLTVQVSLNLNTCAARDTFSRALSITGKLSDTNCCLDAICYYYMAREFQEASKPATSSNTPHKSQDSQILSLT
How it was run: (§3)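 Mouse GPR35 introduced by transfection into a CHO β-arrestin-EA line; 20000 cells/well plated the day prior. After 90 min of compound exposure (final DMSO ≤1%), detection reagent was added and luminescence read after 60 min.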

[5] = target: G-protein coupled receptor 35 (Mus musculus, UniProt Q9ES90); experiment: Agonist activity at mouse GPR35 expressed in CHO cells assessed as induction of beta-arrestin recruitment after 90 mins by beta-galactosidase reporter gene assay; assay type: cell-based; how it was run: as §3
Sequence of G-protein coupled receptor 35 (Mus musculus, UniProt Q9ES90) (Q9ES90 whole entry): as above

[6] = target: T2, G-protein coupled receptor 35 (Homo sapiens, UniProt Q9HC97); experiment: Agonist activity at human GPR35 expressed in CHO cells assessed as induction of beta-arrestin recruitment at 10 uM after 90 mins by beta-galactosidase reporter gene assay relative to zaprinast; assay type: cell-based
T2 sequence (Q9HC97 whole entry, the tested form may be a part): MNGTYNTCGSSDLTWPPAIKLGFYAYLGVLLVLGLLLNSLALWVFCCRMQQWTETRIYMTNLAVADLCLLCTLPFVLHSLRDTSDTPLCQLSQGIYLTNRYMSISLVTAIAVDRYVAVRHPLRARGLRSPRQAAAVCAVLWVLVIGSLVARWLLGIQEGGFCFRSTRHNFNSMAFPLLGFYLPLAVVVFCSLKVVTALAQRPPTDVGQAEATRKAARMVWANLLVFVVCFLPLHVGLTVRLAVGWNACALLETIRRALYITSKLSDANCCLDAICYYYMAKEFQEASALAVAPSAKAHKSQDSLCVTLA
How it was run: (§4)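 PathHunter enzyme-fragment complementation in CHO cells stably expressing β-arrestin-EA and tagged human GPR35, seeded at 20000 cells/well the day before. DMSO dilutions were further diluted 1:10 (final DMSO ≤1%). Cells were incubated 90 min, then detection reagent was added and luminescence read after 60 min.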

[7] = target: T2, G-protein coupled receptor 35; experiment: Agonist activity at human GPR35 expressed in CHO cells assessed as induction of beta-arrestin recruitment after 90 mins by beta-galactosidase reporter gene assay; assay type: cell-based; how it was run: as §4
[8] = target: G protein-coupled receptor GPR35 (Rattus norvegicus) (UniProt Q33BM1); experiment: Agonist activity at rat GPR35 expressed in CHO cells assessed as induction of beta-arrestin recruitment at 10 uM after 90 mins by beta-galactosidase reporter gene assay relative to zaprinast; assay type: cell-based; how it was run: as §2
[9] = target: G protein-coupled receptor GPR35 (Rattus norvegicus, UniProt Q33BM1); experiment: Agonist activity at rat GPR35 expressed in CHO cells assessed as induction of beta-arrestin recruitment after 90 mins by beta-galactosidase reporter gene assay; assay type: cell-based; how it was run: as §2
Sequence of G protein-coupled receptor GPR35 (Q33BM1 whole entry): as the sequence (Q33BM1 as listed by the source) above

[10] = target: T1, G-protein coupled receptor 55; experiment: Antagonist activity at human GPR55 expressed in CHO cells assessed as inhibition of lysophosphotidylinositol-induced beta-arrestin recruitment at 10 uM preincubated for 30 mins followed by lysophosphotidylinositol induction by beta-galactosidase reporter gene assay relative to control; assay type: functional, cell-based; how it was run: as §1
[11] = target: T2, G-protein coupled receptor 35; experiment: Agonist activity at human GPR35b expressed in CHO cells assessed as induction of beta-arrestin recruitment at 10 uM after 90 mins by beta-galactosidase reporter gene assay relative to zaprinast; assay type: cell-based
How it was run: (§5)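 CHO β-arrestin-EA parental line transfected with human GPR35b, seeded at 20000 cells/well the day before. Compounds in DMSO were diluted 1:10 in medium or PBS (final DMSO ≤1%). After 90 min of incubation, detection reagent was added and luminescence measured 60 min later. Screening was at 10 µM.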

[12] = target: T2, G-protein coupled receptor 35; experiment: Agonist activity at human GPR35b expressed in CHO cells assessed as induction of beta-arrestin recruitment after 90 mins by beta-galactosidase reporter gene assay; assay type: cell-based; how it was run: as §5
[13] = target: G-protein coupled receptor 35 (Mus musculus) (UniProt Q9ES90); experiment: Agonist activity at mouse GPR35 expressed in CHO cells assessed as induction of beta-arrestin recruitment at 10 uM after 90 mins by beta-galactosidase reporter gene assay; assay type: cell-based; how it was run: as §3
[14] = target: T2, G-protein coupled receptor 35; experiment: Agonist activity at human GPR35 expressed in CHO cells assessed as induction of beta-arrestin recruitment at 10 uM after 90 mins by beta-galactosidase reporter gene assay; assay type: cell-based; how it was run: as §4
Homo sapiens = organism: Homo sapiens; experiment: Selectivity ratio of IC50 for human GPR55 to EC50 for human GPR35
[15] = target: T3, Aryl hydrocarbon receptor (Homo sapiens, UniProt P35869); experiment: Activation of AHR (unknown origin)
T3 sequence (P35869 whole entry): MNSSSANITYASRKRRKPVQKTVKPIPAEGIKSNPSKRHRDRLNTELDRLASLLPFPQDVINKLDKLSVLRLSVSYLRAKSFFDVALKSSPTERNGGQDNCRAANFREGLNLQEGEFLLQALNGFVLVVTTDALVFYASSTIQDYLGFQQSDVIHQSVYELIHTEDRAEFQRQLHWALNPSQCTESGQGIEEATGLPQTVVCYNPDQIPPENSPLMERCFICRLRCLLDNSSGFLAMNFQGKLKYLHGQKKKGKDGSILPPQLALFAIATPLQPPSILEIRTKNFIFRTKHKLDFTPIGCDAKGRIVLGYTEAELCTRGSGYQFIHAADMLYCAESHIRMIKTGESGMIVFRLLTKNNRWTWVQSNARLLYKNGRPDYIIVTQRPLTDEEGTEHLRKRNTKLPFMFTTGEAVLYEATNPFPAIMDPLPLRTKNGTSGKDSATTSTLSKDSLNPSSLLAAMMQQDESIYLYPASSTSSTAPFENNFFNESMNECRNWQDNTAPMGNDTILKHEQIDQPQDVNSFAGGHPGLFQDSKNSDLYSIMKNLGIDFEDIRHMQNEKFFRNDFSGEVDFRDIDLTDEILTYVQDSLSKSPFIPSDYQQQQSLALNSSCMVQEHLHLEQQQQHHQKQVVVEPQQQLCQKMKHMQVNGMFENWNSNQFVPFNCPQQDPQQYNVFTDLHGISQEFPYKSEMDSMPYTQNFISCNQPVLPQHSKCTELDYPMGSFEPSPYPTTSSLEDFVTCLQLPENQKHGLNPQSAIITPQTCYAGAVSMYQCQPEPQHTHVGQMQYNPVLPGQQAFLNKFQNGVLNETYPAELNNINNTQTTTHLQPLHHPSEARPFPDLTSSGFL

[16] = target: Neuronal acetylcholine receptor subunit alpha-7 (Homo sapiens, UniProt P36544); experiment: Inhibition of alpha7 nAChR (unknown origin)
Sequence of Neuronal acetylcholine receptor subunit alpha-7 (P36544 whole entry): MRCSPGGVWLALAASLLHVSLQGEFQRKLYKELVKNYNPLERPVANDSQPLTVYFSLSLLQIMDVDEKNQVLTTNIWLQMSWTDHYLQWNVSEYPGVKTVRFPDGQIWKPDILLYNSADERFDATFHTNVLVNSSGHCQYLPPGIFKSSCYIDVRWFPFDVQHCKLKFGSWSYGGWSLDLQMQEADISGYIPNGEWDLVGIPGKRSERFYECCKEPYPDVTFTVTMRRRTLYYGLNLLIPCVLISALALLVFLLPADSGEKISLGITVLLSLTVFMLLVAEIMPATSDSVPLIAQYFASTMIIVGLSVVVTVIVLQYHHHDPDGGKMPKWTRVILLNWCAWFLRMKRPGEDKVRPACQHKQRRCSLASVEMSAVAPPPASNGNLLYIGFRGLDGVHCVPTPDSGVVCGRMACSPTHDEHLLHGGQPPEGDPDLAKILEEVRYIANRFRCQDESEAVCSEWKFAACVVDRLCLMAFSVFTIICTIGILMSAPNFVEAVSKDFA

[17] = target: Glutamate [NMDA] receptor; experiment: Inhibition of NMDA receptor (unknown origin); parameters: species or system Homo sapiens
[18] = target: GABA-A receptor; agonist GABA site; experiment: Inhibition of GABAA receptor (unknown origin); assay type: protein-complex assay, Homo sapiens
[19] = Inhibition of AMPA receptor (unknown origin); parameters: species or system Homo sapiens
[20] = Stability of the compound in aceronitrile/water at pH 8 at 1.2 mM after 2 to 4 days by LC-MS analysis in presence of ammonia and ammonium acetate; assay type: physicochemical; details: buffer, pH 8, 1200 µM
How it was run: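 Solution of compound at 1.20 mM in 1:1 acetonitrile/water at pH 8.0, containing ammonia ([…]) and ammonium acetate (2 mM); sample then analysed by LC-MS.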

[21] = Stability of the compound in aceronitrile/water at pH 5.5 at 1.2 mM after 4 hrs by LC-MS analysis; assay type: physicochemical; details: buffer, pH 5.5, 4 h, 1200 µM
How it was run: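 Compound dissolved at 1.20 mM in 1:1 acetonitrile/water at pH 5.5 with no added acid, base or salt; sample then analysed by LC-MS.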

[22] = Stability of the compound in aceronitrile/water at pH 3.5 at 1.2 mM after 90 mins by LC-MS analysis in presence of acetic acid and ammonium acetate; assay type: physicochemical; details: buffer, pH 3.5, 1.5 h, 1200 µM
How it was run: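 Compound prepared at 1.20 mM in 1:1 acetonitrile/water adjusted to pH 3.5, containing acetic acid (300 mM) and ammonium acetate (2 mM); sample then analysed by LC-MS.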

[23] = Inhibition of PDE (unknown origin); parameters: species or system Homo sapiens
[24] = Inhibition of chloride channel (unknown origin); parameters: species or system Homo sapiens

Structure (SMILES) | IC50 [1] [µM] | Activity [2] [%] | Emax [4] [%] | EC50 [5] [µM] | Emax [6] [%] | EC50 [7] [µM] | Emax [8] [%] | EC50 [9] [µM] | inhibition [10] [%] | Activity [13] [%] | other results
O=C(Nc1cccc2c(=O)cc(C(=O)O)oc12)c1ccc2ccccc2c1 | 29.1 | 6 | 79 | 2.99 | 125 | 4.67 | – | – | – | – | Activity [3]: 46%
COc1ccc(C(=O)Nc2cc(Br)cc3c(=O)cc(C(=O)O)oc23)cn1 | 6.2 | 9 | 64 | 4.98 | 117 | 0.0305 | 94 | 0.991 | – | – | –
COc1ccc(C(=O)Nc2cc(Br)cc3c(=O)cc(C(=O)O)oc23)cc1OC | – | -12 | 73 | 6.4 | 102 | 0.425 | 106 | 1.3 | 45 | – | Emax [11]: 101%; EC50 [12]: 0.628 µM
CCCOc1ccc(C(=O)Nc2cccc3c(=O)cc(C(=O)O)oc23)cc1 | – | 10 | – | – | – | – | 80 | 3.61 | 21 | 13 | Activity [14]: 4%
COc1ccc(C(=O)Nc2cc(Br)cc3c(=O)cc(C(=O)O)oc23)nc1 | 8.92 | 4 | – | – | 115 | 0.144 | 68 | 1.54 | – | 27 | –
COc1ccc(C(=O)Nc2cc(Br)cc3c(=O)cc(C(=O)O)oc23)c(Cl)c1 | 21.7 | 10 | – | – | 120 | 0.0111 | 81 | 4.17 | – | 35 | Ratio IC50/EC50 (Homo sapiens): > 1700; Emax [11]: 129%; EC50 [12]: 0.0147 µM
COc1ccccc1C(=O)Nc1cc(Br)cc2c(=O)cc(C(=O)O)oc12 | – | 9 | 71 | 4.95 | 91 | 1.66 | 73 | 1.1 | 44 | – | –
O=C(O)c1cc(=O)c2ccccc2[nH]1 [TRANSTORINE] | – | – | – | – | – | 217 | – | 66 | – | – | EC50 [15]: 0.3 µM; IC50 [16]: 7 µM; IC50 [17]: 15 µM; IC50 [18]: 2900 µM; IC50 [19]: 10 µM
O=C(Nc1cccc2c(=O)cc(C(=O)O)oc12)c1ccc2ccccc2n1 | – | -6 | 65 | 3.59 | 81 | 1.34 | – | – | 31 | – | Activity [3]: 41%
COc1ccc(C(=O)Nc2cccc3c(=O)cc(C(=O)O)oc23)cc1 | – | 0 | 66 | 5.03 | 104 | 0.346 | 85 | 2.16 | -3 | – | Emax [11]: 115%; EC50 [12]: 0.472 µM
O=C(Nc1cccc2c(=O)cc(C(=O)O)oc12)c1ccc(OCC2CC2)cc1 | – | -5 | – | – | – | – | – | – | 24 | 13 | Activity [3]: 48%; Activity [14]: 10%
COc1ccc(C(=O)Nc2cc(Br)cc3c(=O)cc(C(=O)O)oc23)cc1 | 21.7 | 0 | – | – | 121 | 0.0121 | 88 | 1.4 | – | 36 | Ratio IC50/EC50 (Homo sapiens): > 1700; Emax [11]: 136%; EC50 [12]: 0.0221 µM; Stability [20]: Stable; Stability [21]: Stable; Stability [22]: Stable
O=C(O)c1cc(=O)c2c(OCC(O)COc3cccc4oc(C(=O)O)cc(=O)c34)cccc2o1 [CROMOLYN SODIUM] | – | – | 102 | 4.84 | 119 | 1.26 | 104 | 0.986 | – | – | Ki [23]: 0.0008 µM; IC50 [24]: 5 µM
Nc1cccc2c(=O)cc(C(=O)O)oc12 | – | -11 | – | – | – | – | – | – | 19 | 4 | Activity [3]: 40%; Activity [14]: 2%
